How the values were obtained:
[1] = melting temperature; fluorescence melt of hairpins on a sequencing array, two-state fit, raised by 9.35 °C to match UV melts; details: sodium 0.088 M
In short: (§1)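 Cy3 fluorescence of library hairpins on a sequenced MiSeq flow cell, with annealed Cy3 and quencher oligos, was imaged in 50 mM Na-HEPES pH 8.0, 25 mM NaCl in 2.5 °C steps up to 60 °C. Signals were normalised to pre-quench Cy3 and to control variants. Melting temperature and folding enthalpy came from bootstrapped two-state fits, inverse-variance combined over four replicates. Fitted temperatures were raised by 9.35 °C to match UV melts.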

[2] = folding enthalpy; higher = less favourable; fluorescence melt of hairpins on a sequencing array, two-state fit; details: sodium 0.088 M
In short: as §1

Sequence	Tm [1]	folding enthalpy [2]
GTATAGCGAAAGCTGTAC (((.(((....))).)))	51.1 °C	-31.5 kcal/mol
GCTGCAGGAAACCACAGC ((((..(....)..))))	37 °C	-24.9 kcal/mol
GCGTCCTACGC ((((...))))	62.5 °C	-20.2 kcal/mol
GCACACCGAAAGGTCTGC (((.(((....))).)))	47 °C	-26.5 kcal/mol
GGTTCCGAAAGGACGACC ((((((....)))..)))	37.4 °C	-15.8 kcal/mol
GACATCGGAAACGATGCC (.(((((....))))).)	44.9 °C	-12.5 kcal/mol
AAGTGGAAACACTT (((((....)))))	42 °C	-19.6 kcal/mol
GATCGTTAGAACGATC ((((((....))))))	55.2 °C	-34.7 kcal/mol
GACTCAGGAAACCGAGTC (((((.(....).)))))	46.2 °C	-29.8 kcal/mol
GCGTGATCGAAAGATCGC (((..(((....))))))	47.5 °C	-15.6 kcal/mol
CGGGACCGGAAACGGCCG (((..(((....))))))	48.5 °C	-16.1 kcal/mol
CGAGCGGAAACGCTCTCG ((((((....)))..)))	40.5 °C	-8.45 kcal/mol
GTCTATGGAAACACAGAC ((((.((....)).))))	31.6 °C	-21 kcal/mol
GGATATGGAAACATATTC (.(((((....))))).)	36.9 °C	-22.2 kcal/mol
GATCTGGTCGCAGATC ((((((....))))))	52.4 °C	-24.9 kcal/mol
GCACCAGGAAACTGGCGC ((.((((....)))).))	55.6 °C	-41.4 kcal/mol
GATCTGGCCCAGATC ((((((...))))))	49.7 °C	-35.1 kcal/mol
GATCGGGCCTCCGATC ((((((....))))))	59.7 °C	-36.6 kcal/mol
GCGTTACCACGC ((((....))))	52.8 °C	-24.2 kcal/mol
GCTCGCGAAAGCGAAGC ((((((....))).)))	65.3 °C	-17.6 kcal/mol
GATTCCGAAAGGATCATC ((((((....)))..)))	29.6 °C	-17 kcal/mol
GGATCCGAAAGGATTTCC ((((((....)))..)))	37.4 °C	-13.7 kcal/mol
GCAATCGAAAGATTCTGC ((((((....)))..)))	33.7 °C	-16 kcal/mol

Sequence	Tm [1]	folding enthalpy [2]
GGCTCCGAAAGGAATGCC ((((((....)))..)))	51.3 °C	-26.9 kcal/mol
GCGACGGGAAACCGCCAC (.(.(((....))).).)	31.9 °C	-13.4 kcal/mol
GATCAGATATCTGATC ((((((....))))))	50.3 °C	-47.9 kcal/mol
GATCGTAACGACGATC ((((((....))))))	54.9 °C	-34.8 kcal/mol
GTATTCGAAAGAAATAC ((((((....))).)))	34 °C	-14.9 kcal/mol
GCGGGAATCCGC ((((....))))	68.3 °C	-27.9 kcal/mol
GAAGTGAAAACTTC (((((....)))))	43.1 °C	-23.2 kcal/mol
GCATTTGAAAAAATGC ((((((....))))))	52.8 °C	-30.9 kcal/mol
CGATTCGGAAACGACTCG (((.(((....))).)))	42.6 °C	-37.8 kcal/mol
GTCATACCGAAAGGTGAC (((..(((....))))))	43 °C	-19 kcal/mol
GTGAGGGGAAACCCTCAC (((((((....)))))))	67.7 °C	-33.4 kcal/mol
GCCCGGCGAAAGCCTCGC ((..(((....)))..))	27.3 °C	-6.9 kcal/mol
GCGCCCGAAAGGGTTCGC ((((((....)))..)))	54.6 °C	-17.7 kcal/mol
GATCGTTAGGACGATC ((((((....))))))	55.2 °C	-37.9 kcal/mol
GCCATCGAAAGATGGGC ((((((....))).)))	63.2 °C	-15.4 kcal/mol
GATCATGGAAACATGACC (.(((((....))))).)	36.1 °C	-17.4 kcal/mol
GATCAAGCAGTTGATC ((((((....))))))	46.6 °C	-31.8 kcal/mol
GCACAGGGAAACCTATGC (((.(((....))).)))	37.1 °C	-24.2 kcal/mol
GTAGCAGGAAACTGCTGC (.(((((....))))).)	55.5 °C	-26.2 kcal/mol
GCGTTCGAAAGAATACGC ((((((....)))..)))	47.5 °C	-27.3 kcal/mol
GTGCACGAAAGTGCTCAC ((((((....)))..)))	43.3 °C	-7.03 kcal/mol
GAGACCGAAAGGTCGCTC ((((((....)))..)))	69.1 °C	-14.3 kcal/mol
GATCAGTGTCTGATC ((((((...))))))	50 °C	-34.8 kcal/mol

Sequence	Tm [1]	folding enthalpy [2]
GTCAACGCGAAAGCGGAC (((..(((....))))))	42 °C	-15.3 kcal/mol
GGTCAACGAAAGTTACC (((.(((....))))))	38.2 °C	-20.6 kcal/mol
GGTGAAGGAAACTCCACC ((((.((....)).))))	39 °C	-31.3 kcal/mol
GAGGTACGAAAGTATCTC (((.(((....))).)))	50.5 °C	-32.3 kcal/mol
GATCATGGAATGATC ((((((...))))))	56.5 °C	-39.3 kcal/mol
GATCGGAGTGCCGATC ((((((....))))))	57 °C	-30.2 kcal/mol
GGTAGGGGAAACTCTACC (((((.(....).)))))	46 °C	-37.4 kcal/mol
GCGAAGCGAAAGCGTCGC ((((.((....)).))))	68.7 °C	-21.3 kcal/mol
GGTCGGCGAAAGCCCACC (((.(((....))).)))	46.9 °C	-21.7 kcal/mol
GATCTGTCACAGATC ((((((...))))))	50.6 °C	-36.2 kcal/mol
GCCCGGCGAAAGCCGAGC ((.((((....)))).))	68.3 °C	-18.4 kcal/mol
GCGATCACGAAAGTGCGC (((..(((....))))))	48.7 °C	-20.9 kcal/mol
GAGCGGACGAAAGTCCTC (((..(((....))))))	29.9 °C	-8.32 kcal/mol
GCGGCAGGAAACTACCGC ((((.((....)).))))	53.1 °C	-41.2 kcal/mol
GCAAAGGGAAACCTTTGC (((((((....)))))))	64.1 °C	-45.1 kcal/mol
GCGTGGCGAAAGCTGCGC (((..((....))..)))	67.9 °C	-40.4 kcal/mol
GCCCAGCGAAAGCTTCGC ((..(((....)))..))	40.3 °C	-6.41 kcal/mol
GACATTGAAAAATGTC ((((((....))))))	50.3 °C	-31.1 kcal/mol
GATCTTAATAAAGATC ((((((....))))))	40.9 °C	-28.5 kcal/mol
GAGTAAGGAAACTTACCC (.(((((....))))).)	28.4 °C	-14.6 kcal/mol
GAATGCGGAAACGCATTC (((((((....)))))))	67.5 °C	-39.1 kcal/mol
GTTAGTCGAAAGACGAAC (((.(((....))).)))	49 °C	-25.6 kcal/mol
GCCGAGCGAAAGCTGAGC ((..(((....)))..))	51.2 °C	-11.2 kcal/mol
